Assay outcomes deposited in PubChem BioAssay by several laboratories.
An excerpt weighted towards active compounds, which were near 2.2% of everything screened.
Cneo AK release: Cryptococcus neoformans lysis via adenylate kinase release. lysis activity, % at 15 µM. 360,000 compounds, 0.2% hits. C. neoformans lysis, adenylate kinase release luminescence, 4 h; normalised: neutral wells 0, clomiphene wells 100;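 active = mean lysis activity across replicates of at least 80%, whatever share of replicates individually reach that level; inactive = mean lysis activity below 80%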
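Schedule: static 4 h at 37 °C with compound, 1 h detection; system: C. neoformans cells; benchmarks: Clomiphene as positive control; buffer or medium: fresh YPD medium; measure: luminescence rise reflecting yeast cell lysis; measured by: luminescent adenylate kinase detection reagent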
PglD inh: PglD (C. jejuni) enzyme inhibition; purified PglD enzyme, DTNB colorimetric CoA detection; 360,000 compounds, 0.098% hits; inhibition, % at 12.5 µM; in the data active = inhibition above about 16%, passing the limit was not always enough
SUMO Mot1 rescue: SUMOylation pathway inhibition by Mot1-301 growth rescue; S. cerevisiae Mot1-301 growth rescue, ATP luminescence, 38.5C; percent above DMSO median, 100 means doubled; growth rescue, % at 18.8 µM; 320,000 compounds, 1% hits; AID 2716;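 active = every valid replicate shows activation above 250% relative to neutral control wells; inactive = the rest, any valid replicate at or below 250%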;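 note: OY570 slx delta 5 strain wells were the positive control but not used for scaling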
Yeast superoxide: lowers age-related superoxide in aged yeast cells | 330,000 compounds, 0.18% hits | S. cerevisiae aged cells, superoxide DHE fluorescence; active compounds read low | superoxide response (% of plate mean), % at 10 µM;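 active = superoxide response under a set limit, about three screen SD below normal, cut at about 65% in these data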;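 note: yeast aged for seven days with compound at 30 °C before DHE staining; 100% = average MFI of all compound-treated wells on the plate with controls excluded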
Ecoli rRNA inh: inhibitors of bacterial rRNA selective over humanized ribosomes | GFP signal change (wild-type ribosome), % (test concentration not listed) | AID 720706 | E. coli WT GFP vs humanized-ribosome RFP mutants, fluorescence, 24 h; active compounds read low; DMSO median 0, no signal -100 | 350,000 compounds, 1.6% hits;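 active = significant combined selectivity score with lowered wild-type GFP, culture density cut under 30%, mutant RFP and density less affected; inactive = any of these conditions unmet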
Mot1 SUMO dose: yeast SUMO pathway inhibition in dose response; shares compounds with SUMO Mot1 rescue; S. cerevisiae Mot1-301 galactose growth, ATP luminescence, 24 h; -100 = growth of slx-deleted rescue strain; growth activity, percent, % at 42 µM; 2,300 tested, under 10 active;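 active = Signal drops as the depositor expects, and the fitted half-maximal dose is no more than ten times the top valid tested dose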;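 note: more negative values mean stronger growth rescue toward the control strain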
Active calls of the source: *; x = no result shown; + = active, no number; [ ] = another dose, or the depositor's remark.

SMILES | Cneo AK release | PglD inh | SUMO Mot1 rescue | Yeast superoxide | Ecoli rRNA inh | Mot1 SUMO dose
O=C(C[C@@H]1CC[C@H]2[C@@H](COC[C@@H](O)CN2C(=O)Nc2cc(Cl)cc(Cl)c2)O1)N1CCOCC1 | 0 | 3 | x | x | -50 | x
COCc1nnc(NC(=O)CC(C)C)s1 | 0 | 0 | 644* | 111 | x | 0
CCn1nccc1C(=O)Nc1nccs1 | 4 | 0 | 706* | 80 | x | 0
Cc1cc(C(=O)Nc2cccc3c2O[C@@H](CN(C)C(=O)NC(C)C)[C@H](C)CN([C@H](C)CO)C3=O)n(C)n1 | 3 | 0 | x | x | 2 | x
CCN(C(=O)CSc1nnc(-c2ccc(C)cc2)n1N)c1c(N)n(Cc2ccccc2)c(=O)[nH]c1=O | 4 | 1 | x | x | 12 | x
Cc1noc(C)c1NC(=O)N(C)C[C@H]1Oc2ncc(C#CC(C)C)cc2C(=O)N([C@H](C)CO)C[C@@H]1C | -5 | 0 | x | x | 1 | x
CC(C)CC(=O)Nc1ccc(C(=O)CN2C(=O)NC3(CCOc4ccccc43)C2=O)cc1 (stereo not given) | 2 | -4 | 566* | 87 | -3 | 1
CCc1nccn1S(=O)(=O)c1cc(OC)ccc1OC | 1 | -9 | 499* | 105 | 5 | 1
Cc1ccc(S(=O)(=O)Nc2ccc3c(c2)C(=O)N([C@@H](C)CO)C[C@H](C)[C@H](CN(C)Cc2ccc4c(c2)OCO4)OCCCC[C@H](C)O3)cc1 | 51 | -1 | x | x | 2 | x
CCOc1ccc(CCN2CN(C3CCCCC3)CNC2=S)cc1OCC | x | x | 431* | 115 | x | 1
C[C@H]1CN(C)C(=O)Cc2ccccc2O[C@@H]1CN(C)C | x | x | x | x | -1 | x
C=CCn1c(NCCc2ccccc2)nc2c1c(=O)n(C)c(=O)n2C | -2 | -5 | -12 | 105 | x | x
COc1ccc(S(=O)(=O)N(C)C[C@@H]2Oc3c(NC(=O)Nc4cccc5ccccc45)cccc3C(=O)N([C@@H](C)CO)C[C@@H]2C)cc1 | 0 | 3 | x | x | 3 | x
C[C@@H]1CN([C@@H](C)CO)C(=O)c2cccc(NC(=O)C3CCOCC3)c2O[C@@H]1CN(C)S(=O)(=O)c1ccccc1 | 40 | -1 | x | x | 1 | x
CN(C(=O)c1ccc(-c2nn(C)c(=O)c3ccccc23)cc1)C1CCCCC1 | -4 | -1 | 736* | 93 | -15 | 0
Cc1ccc(/C=C/C(=O)OCC(=O)N(CC(C)C)c2c(N)n(Cc3ccccc3)c(=O)[nH]c2=O)o1 | 0 | 0 | 812* | 113 | 14 | 0[21 µM]
NS(=O)(=O)c1ccc(N2CCOCC2)c(C(=O)NCc2ccc3c(c2)OCO3)c1 | x | x | x | x | 6 | x
Cc1ccc(S(=O)(=O)N2[C@@H](c3ccccc3)C(C(=O)O)=CC[C@H]2c2ccc(Cl)cc2)cc1 | -7 | 5 | 377* | 93 | -35 | -1
C[C@@H]1CN([C@@H](C)CO)C(=O)c2cc(NS(C)(=O)=O)ccc2O[C@H]1CN(C)CC1CCCCC1 | -3 | 15 | x | x | 0 | x
C[C@H](CO)N1C[C@H](C)[C@H](CN(C)S(=O)(=O)c2ccc(F)cc2)Oc2c(NC(=O)Nc3ccc4c(c3)OCO4)cccc2C1=O | -2 | 1 | x | x | -8 | x
CCCNc1nc2ccccc2c(=O)[nH]1 | -2 | -2 | 543* | 116 | 9 | 0
N#C/C(=C\c1c(N(Cc2ccccc2)Cc2ccccc2)nc2ccccn2c1=O)C(N)=O | 7 | -9 | x | 102 | x | 0
COc1ccc2c3c([nH]c2c1)[C@@H](CO)N(C(=O)c1ccncc1)CC31CN(Cc2cccnc2)C1 | x | x | x | x | 3 | x
CN(c1ccccc1C(=O)N1CCN(Cc2ccc3c(c2)OCO3)CC1)S(C)(=O)=O | x | x | + | 98 | 12 | 0
O=[N+]([O-])c1nn(-c2ccc(Cl)cc2)n(O)c1=NCc1ccccc1Cl | x | x | + | 109 | 2 | -1
SMILES | Cneo AK release | PglD inh | SUMO Mot1 rescue | Yeast superoxide | Ecoli rRNA inh | Mot1 SUMO dose
CC(=O)Nc1nn(C)c2nc3ccc(C)cc3cc12 | -2 | 5 | 479* | 111 | -1 | 0
COc1ccc(S(=O)(=O)Nc2ccc3c(c2)C(=O)N([C@H](C)CO)C[C@@H](C)[C@@H](CN(C)C(=O)Nc2cccc4ccccc24)OCCCC[C@@H](C)O3)cc1 | 2 | 1 | x | x | -4 | x
O=C(C[C@@H]1CC[C@H](NC(=O)C2CCC2)[C@@H](CO)O1)NCc1ccccc1Cl | -1 | 1 | x | x | 1 | x
COc1ccc(C2C(C(C)=O)=C(O)C(=O)N2CCO)c(OC)c1 (stereo not given) | -3 | -1 | 893* | 94 | x | 1
Cc1cc(O)c(C(=O)Cc2csc(C)n2)c(O)c1 | -1 | -3 | 96 | 116 | -21 | x
COc1ccccc1C#Cc1cnc2c(c1)C(=O)N([C@@H](C)CO)C[C@H](C)[C@@H](CN(C)C(=O)c1ccc3c(c1)OCO3)O2 | 0 | -6 | x | x | -2 | x
O=C(c1ccccc1Cl)N1CCN(Cc2ccc3c(c2)OCO3)CC1 | -4 | 3 | 3 | 99 | 4 | x
CCCCn1c(/C=N/Nc2nc3ccccc3[nH]2)nc2ccccc21 | x | x | 418* | 109 | x | 0
COc1nc(-c2ccccc2)ccc1-c1noc(-c2ccccc2)n1 | -1 | 2 | 558* | 98 | x | 0
CN(C)CC(=O)Nc1ccc2c(c1)[C@@H]1C[C@@H](CC(=O)N(C)C)O[C@H](CO)[C@@H]1O2 | -5 | 0 | x | x | 3 | x
CCCNC(=O)N1[C@H](CO)[C@H](c2ccccc2)[C@H]1CNC(=O)c1ccc(F)cc1 | 0 | -1 | x | x | -2 | x
O=C(c1ccc(Br)cc1)C(CN1CCOCC1)c1ccccc1 (stereo not given) | 3 | 1 | 460* | 89 | -68 | -1
C[C@@H]1CCCCO[C@@H](CN(C)C(=O)c2ccccc2)[C@H](C)CN([C@H](C)CO)C(=O)c2cc(NC(=O)NC3CCCCC3)ccc2O1 | 0 | 2 | x | x | -2 | x
CC(=O)Nc1ccc(S(=O)(=O)Nc2cccc(-c3ccc4nncn4n3)c2)cc1 | x | x | 528* | 88 | -1 | 0
CC(O)(c1ccc(F)c(F)c1)c1nc(-c2cccc(F)c2)cs1 (stereo not given) | 0 | 2 | x | x | -63 | x
CC(C)Oc1ccc(CCC(=O)NNC(=O)c2ccccc2C(=O)O)cc1 | -1 | -3 | 460* | 127 | 19 | 0
Cn1nc(C(=O)NCCc2ccc(Cl)cc2)c2c1-c1ccccc1S(=O)(=O)C2 | 1 | 2 | 440* | 113 | -6 | 1
CCCCCCCN1C(Nc2ccccc2)=NC[C@@H]1CC(C)C | 27 | 4 | 611* | 113 | -58 | -1[21 µM]
CCOC(=O)c1ccc(NC(=O)Nc2ccc(OC)c(OC)c2)cc1 | -2 | -7 | -6 | 102 | x | x
